ALR H2O2 inh – inhibitors of human sulfhydryl oxidase ALR | P55789 | purified ALR, DTT oxidation, H2O2 HRP-luminol luminescence | inhibition, % (concentration not given with the values) | 3.8% of 290,000 active;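 active = mean replicate inhibition above about 79%, with every replicate also reaching it, limit read from the data; inconclusive = only one of the two criteria met; inactive = mean below limit and not every replicate reaching it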
Target sequence (P55789 whole entry, looked up): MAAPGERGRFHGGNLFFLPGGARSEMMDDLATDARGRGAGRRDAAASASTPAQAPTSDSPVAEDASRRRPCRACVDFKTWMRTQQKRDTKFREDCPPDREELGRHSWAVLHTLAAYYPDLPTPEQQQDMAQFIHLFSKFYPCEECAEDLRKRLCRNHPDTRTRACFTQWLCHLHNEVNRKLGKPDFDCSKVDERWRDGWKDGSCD
FAS TE block – inhibitors of human fatty acid synthase thioesterase domain | recombinant FAS-TE, OMFH fluorogenic substrate, fluorescence endpoint | 0.67% of 360,000 active | inhibition, % at 15 µM;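 active = compounds whose normalised, plate-corrected inhibition of enzyme fluorescence in the single-dose primary screen is 50% or more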;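 also: 0% = DMSO with enzyme and 100% = substrate without enzyme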
PfM18AAP inh – PfM18AAP enzyme inhibition; recombinant PfM18AAP, H-Glu-NHMec fluorogenic cleavage; inhibition, % at 7.35 µM; 1.2% of 290,000 active; AID 1822;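 active = inhibition above the campaign mean inhibition over all tested compounds plus 3 SD, cut at about 28% in these data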;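 also: 0% = plate median of test compound wells and 100% = 2 mM ZnCl2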
Rtt109 HAT inh – blocks Candida albicans Rtt109/Vps75 acetyltransferase activity. Q5AAJ8. purified Rtt109/Vps75, ThioGlo CoA-SH fluorescence, 4 h. inhibition, % at 34.9 µM. 0.16% of 330,000 active. AID 540336;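 active = inhibition of at least 50% in every replicate; inconclusive = best replicate reaches 50% inhibition but some replicates fall short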
HDAC3 inhib – human HDAC3 inhibition. recombinant HDAC3, fluorogenic peptide/trypsin coupled, fluorescence. 0.15% of 320,000 active. inhibition, % at 8.3 µM; in the data active = inhibition above about 26%, passing the limit was not always enough; inconclusive = no clear call, values can overlap the other calls
Target sequence (O15379 whole entry, looked up): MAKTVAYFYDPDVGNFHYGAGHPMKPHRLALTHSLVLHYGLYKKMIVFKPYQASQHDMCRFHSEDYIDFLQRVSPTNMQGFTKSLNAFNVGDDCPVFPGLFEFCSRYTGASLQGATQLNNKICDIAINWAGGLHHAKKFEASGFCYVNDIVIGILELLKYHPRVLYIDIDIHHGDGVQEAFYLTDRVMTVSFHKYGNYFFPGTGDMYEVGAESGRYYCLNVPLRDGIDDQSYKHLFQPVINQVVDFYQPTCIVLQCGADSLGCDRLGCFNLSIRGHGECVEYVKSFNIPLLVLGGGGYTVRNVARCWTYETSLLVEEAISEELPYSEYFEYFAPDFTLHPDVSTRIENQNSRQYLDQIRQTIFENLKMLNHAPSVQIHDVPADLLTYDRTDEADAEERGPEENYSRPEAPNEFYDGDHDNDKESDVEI
UCH37 inh – blocks the human deubiquitinase UCH37 | Q9Y5K5 | purified proteasome/UCH37, Ub-AMC cleavage fluorescence | inhibition, % (concentration not given with the values) | 0.33% of 330,000 active;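 active = mean inhibition over replicate wells above about 20%, limit read from the data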;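 also: 0% = compound-free wells with enzyme and 100% = wells lacking proteasome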
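Assay system: Proteasome-bound UCH37. Buffer or medium: pH 7.4 Tris-HCl (50 mM) with ovalbumin, ATP-MgCl2, DTT. Incubation: 30 min preincubation with enzyme, 25 min cleavage at room temperature. Measured by: fluorescence, ex 355 nm, em 460 nm. Read-out basis: percent inhibition. Control set: wells without proteasome as full block, compound-free enzyme plus substrate as uninhibited.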
* hit, by the source's call; i = inactive; ? = inconclusive; / = not tested or not shown. The list is not random: actives were taken first. Their share in the collection is about 4.6%.

SMILES	ALR H2O2 inh	FAS TE block	PfM18AAP inh	Rtt109 HAT inh	HDAC3 inhib	UCH37 inh
Cc1cc(C)c2nc(C)cc(N/N=C/c3ccc(O)cc3)c2c1	99*	0	15	10	-4	/
CCOc1cc(C=NNC(=O)c2ccc(CSc3nncn3C)cc2)ccc1OCC(=O)N1CCOCC1	/	/	/	/	/	3
C[C@H]1CN([C@@H](C)CO)C(=O)c2cccc(NC(=O)Nc3ccc(C(F)(F)F)cc3)c2O[C@@H]1CN(C)C(=O)Nc1ccc(F)cc1	3	45	/	-12	35*	2
O=C(NNC(=O)c1ccccc1O)c1ccco1	5	-3	19	-1	8	7
CN(C)c1ncc(C2=C(Cl)C(=O)C(N3CCCC3)=C(Cl)C2=O)s1	/	46	23	13	6	-147
Nc1ccc2nc(CCc3ccccc3)[nH]c2c1	99*	-12	4	7	?	/
CCOC(=O)C(=NNc1ccc(C(C)=O)cc1)c1csc(Nc2ccccc2)n1	/	/	/	/	/	-1
Cc1cc(C)c(O)c(-c2cc(C(=O)Nc3cccnc3)[nH]n2)c1	98*	-7	0	-4	1	2
Cc1ccc2nc(CCc3ccc(N)cc3)[nH]c2c1	99*	-1	6	0	-9	2
CCOc1ccccc1NC(=O)Cn1c(=O)c2ccccc2n(CC)c1=O	6	-5	-1	-6	1	-2
O=[N+]([O-])c1cc2c(cc1C=NNc1nc(Nc3ccccc3)nc(N3CCCCC3)n1)OCO2	/	/	/	/	/	5
CC(=O)C1=C(c2ccccc2)N(C(C)=O)n2c(C)nnc2S1	99*	-2	-5	4	-6	4
CC(/C=C/c1ccccc1F)=NNC(=O)C(C)C	/	/	/	/	/	5
CC(C)c1cc(C(=O)N2CCCC(Nc3ccc(F)cc3)C2)n[nH]1 (centres undefined)	99*	-2	-6	12	4	2
O=c1c2c(-c3cccs3)csc2ncn1N=Cc1ccc(OC(F)F)cc1	/	/	/	/	/	-3
O=C(Cn1nnc(N2CCCC2)n1)NN=Cc1ccc(Cl)cc1	/	/	/	/	/	3
CN1/C(=C/C2CC(=O)N(c3cccc4ccccc34)C2=O)C(C)(C)c2ccccc21 (centres undefined)	-5	6	1	3	-3	3
CCc1noc(C)c1C(=O)Nc1cc(Cl)ccc1N1CCCC1	99*	21	/	3	5	4
COc1ccc(C(=O)CC(c2ccccc2)C2C(=O)CCCC2=O)cc1 (centres undefined)	-2	-8	31*	10	-1	6
COc1ccc(/C=N/NC(=O)c2cccnc2)cc1	-13	-2	11	1	4	/
Oc1ccc(-c2[nH]nc(-c3ccccc3)c2-c2nc3ccccc3[nH]2)cc1	84*	3	-2	14	11	-4
CCc1ccc(OCC(=O)N/N=C\c2ccco2)c([N+](=O)[O-])c1	96*	-6	-7	1	2	/
CC(C)C(=O)Nc1ccc2c(c1)nc1n2CCSC1	99*	-8	9	18	3	1
CCN(c1ccc(NC(=O)c2cccc(S(=O)(=O)N3CCN(C)CC3)c2)cc1)C(C)C	99*	-2	5	1	1	2
COc1ccc(C=NN=C2SC(CC(=O)O)C(=O)N2c2ccccc2)cc1 (centres undefined)	/	/	/	/	/	6
SMILES	ALR H2O2 inh	FAS TE block	PfM18AAP inh	Rtt109 HAT inh	HDAC3 inhib	UCH37 inh
CC(=O)c1cccc(-c2ccc3c(=O)[nH]c(Nc4ccccc4)cc3c2)c1	-117	42	/	-3	-4	31*
COc1cccc(C=NN2CCN(C3c4ccccc4-c4ccccc43)CC2)c1O	/	/	/	/	/	5
CC(=O)Nc1ccc(S(=O)(=O)Nc2ccc(N3CCOCC3)cc2)cc1	82*	-1	10	-8	-2	-1
Nc1nnnn1N=Cc1ccc(Cl)cc1	/	/	/	/	/	-4
COc1ccccc1C=NNC(=O)c1c(C)nc2ccc(Cl)cn12	/	/	/	/	/	2
COc1cc(OC)nc(-n2ncc(Br)c(Br)c2=O)n1	92*	16	-4	-4	6	8
CC(=NNC(=O)CNS(=O)(=O)c1ccccc1)c1ccc(Br)cc1	/	/	/	/	/	2
O=C(O)CSCCc1ccccn1	-5	-7	5	-4	1	4
Nc1cc(C(F)(F)F)ccc1Nc1ccccc1	98*	-4	7	16	3	1
COc1ccc(-c2cc(-c3ccccc3)nc(=O)[nH]2)cc1	1	-3	-9	-16	-18	i
O=C(Nc1ccccc1Cl)ON=C(c1ccccc1)c1ccccn1	/	/	/	/	/	3
Cc1ccc(-n2c(SCC(=O)NN=C/C=C/c3ccccc3[N+](=O)[O-])nc3ccccc3c2=O)cc1	/	/	/	/	/	0
COCCn1c(-c2ccc(Br)cc2)csc1=Nc1cccnc1	-24	10	5	7	3	/
Cc1cc(C)nc(SCc2ccc(C(=O)NN=Cc3ccco3)cc2)n1	/	/	/	/	/	3
O=C(CNC(=O)c1ccccc1Br)NN=Cc1cc(Br)ccc1O	/	/	/	/	/	-1
COc1ccc(OC)c(N(CC(=O)N2CCCCC2)S(=O)(=O)c2ccc(OC)c(OC)c2)c1	-10	-9	2	1	0	2
Nc1cccc(CCc2ccncc2)c1	90*	-4	-3	-3	-2	3
CCOc1ccccc1CNc1ccc(O)cc1	/	-2	20	-11	/	-15
COc1ccccc1N1CCN(CCCn2c(=S)[nH]c3ccccc3c2=O)CC1	97*	-2	-10	-1	13	-1
Cc1ccc(NC(=S)NN=C2CCCCC2C)cc1 (centres undefined)	/	/	/	/	/	3
S=c1nc(-c2ccccc2)n(-c2ccccc2)[nH]1	?	-2	30*	-3	16	1
Cc1ccc(NC2=C/C(=N\S(=O)(=O)c3cccs3)c3ccccc3C2=O)c(C)c1	-34	32	-1	-9	5	65*
O=C(O)CCn1cc(-c2ccc(Cl)cc2)nc1-c1ccncc1	77*	-8	/	-2	5	0
CC(=NNC(=O)CNC(=O)c1cccnc1)c1ccc(Cl)cc1	/	/	/	/	/	0
COc1ccc(NCC(=O)NN=Cc2c(C)nn(Cc3ccccc3)c2Cl)cc1	/	/	/	/	/	3
CCN(CC)c1ccc(CN2CCC(C(=O)NCc3ccc(C)cc3)CC2)cc1	82*	-6	-5	9	-2	4
CCOC(=O)Cn1c(=O)oc2cc(S(=O)(=O)Nc3ccc(N(CC)CC)cc3C)ccc21	99*	-4	25	24	7	3
O=C(CSc1cccc[n+]1[O-])Nc1cccc(Oc2ccccc2)c1	94*	-4	2	-2	3	4
Cc1nc(SCC(=O)Nc2ccc(N3CCOCC3)cc2)nc(C)c1C	/	-2	7	-4	-2	1

Screens from PubChem.
